Results pooled from the literature.
Compare with care: the assays were run in different laboratories.
Target: Ephrin type-A receptor 5 (EPHA5, Homo sapiens, UniProt P54756)

SMILES	read-out	method	concentration	remaining binding [%]
Cc1cnc(Nc2ccc(C(=O)N3CCC(N4CCCC4)CC3)cc2)nc1-c1cc2ccccc2s1	binding	competition with immobilised ligand	1 µM	74
C[C@H]1CCN(c2nccc(-c3cnn4ncccc34)n2)C1	binding	–	1 µM	95
COc1cnc(Nc2cccc(S(N)(=O)=O)c2)nc1N1CCN(c2ccccc2)C(=O)C1	binding	competition with immobilised ligand	1 µM	100
CC1=C(C#N)C(c2ccc3c(c2)c(NC(=O)c2ccccc2C)nn3C)C(C#N)=C(C)N1	cell-free assay	competition with immobilised ligand	1 µM	77
F[C@@H]1CCN(c2nccc(-c3cnn4ncccc34)n2)C1	binding	–	1 µM	100
O=C(Nc1cnc(Oc2ccc(F)cc2)nc1)N1CCc2ncccc2[C@@H]1c1ccc(F)cc1	cell-free assay	competition with immobilised ligand	1 µM	100
CC1CCCN1c1nccc(-c2cnn3ncccc23)n1 (centres unmarked)	binding	–	1 µM	100
CC(=O)Nc1c(C(C)=O)c(=O)n(C)c2nc(-c3ccc(Cl)cc3Cl)c(-c3ccc(Cl)cc3)cc12	cell-free assay	competition with immobilised ligand	1 µM	100
c1cncc(-c2cccc(Nc3nccc(NC4CCCCC4)n3)c2)c1	binding	competition with immobilised ligand	10 µM	100
O=C(c1ccc(Nc2nccc(-c3cc4ccccc4s3)n2)cc1)N1CCC(N2CCCC2)CC1	binding	competition with immobilised ligand	1 µM	100
COc1cnc(Nc2cccc(S(N)(=O)=O)c2)nc1N1CCN(c2ccccc2)CC1	binding	competition with immobilised ligand	1 µM	100
COc1cccc(CNC(=O)c2nc3scc(COCc4ccc(C(=O)O)cc4)c3c(=O)[nH]2)c1	cell-free assay	competition with immobilised ligand	1 µM	98.5
COc1ncc2cc3ccccc3nc2c1C#N	cell-free assay	competition with immobilised ligand	5 µM	99
CN(c1nccc(-c2cnn3ncccc23)n1)C1CC1	binding	–	1 µM	100
O=C(c1ccc(Nc2ncc(Cl)c(-c3ccc(Cl)s3)n2)cc1)N1CCC(N2CCCC2)CC1	binding	competition with immobilised ligand	1 µM	98
Cc1cc(C)c(-n2ccn3nc(-c4cccnc4)cc23)cc1NC(=O)c1cc(C#N)cc(S(F)(F)(F)(F)F)c1	cell-free assay	competition with immobilised ligand	0.1 µM	92.4
Cc1cnn2ncc(-c3ccnc(N(C)C)n3)c2c1	binding	–	1 µM	100
O=C(NCC1CCOCC1)c1n[nH]cc1NC(=O)c1c(F)cccc1F	binding	competition with immobilised ligand	1 µM	100
N[C@H]1CCN(c2nccc(-c3cnn4ncccc34)n2)C1	binding	–	1 µM	100
Cc1nc(Cc2cccc(C(F)(F)F)c2)sc1-c1ccc(C(N)=O)nc1	cell-free assay	competition with immobilised ligand	1 µM	100
